Experimental data reported in PMC3240942 (Molecular cell, 2011).

What was measured:
Sirt1 [1] = target: T1, Sirt1 (Mus musculus, UniProt Q923E4); assay: Inhibition of Sirt1 deacetylation of p53 in transfected H1299 cells; format: cell-based; conditions: 10-fold molar excess of expression vector, 20 μM etoposide 1 hr
T1 sequence (Q923E4 1-737): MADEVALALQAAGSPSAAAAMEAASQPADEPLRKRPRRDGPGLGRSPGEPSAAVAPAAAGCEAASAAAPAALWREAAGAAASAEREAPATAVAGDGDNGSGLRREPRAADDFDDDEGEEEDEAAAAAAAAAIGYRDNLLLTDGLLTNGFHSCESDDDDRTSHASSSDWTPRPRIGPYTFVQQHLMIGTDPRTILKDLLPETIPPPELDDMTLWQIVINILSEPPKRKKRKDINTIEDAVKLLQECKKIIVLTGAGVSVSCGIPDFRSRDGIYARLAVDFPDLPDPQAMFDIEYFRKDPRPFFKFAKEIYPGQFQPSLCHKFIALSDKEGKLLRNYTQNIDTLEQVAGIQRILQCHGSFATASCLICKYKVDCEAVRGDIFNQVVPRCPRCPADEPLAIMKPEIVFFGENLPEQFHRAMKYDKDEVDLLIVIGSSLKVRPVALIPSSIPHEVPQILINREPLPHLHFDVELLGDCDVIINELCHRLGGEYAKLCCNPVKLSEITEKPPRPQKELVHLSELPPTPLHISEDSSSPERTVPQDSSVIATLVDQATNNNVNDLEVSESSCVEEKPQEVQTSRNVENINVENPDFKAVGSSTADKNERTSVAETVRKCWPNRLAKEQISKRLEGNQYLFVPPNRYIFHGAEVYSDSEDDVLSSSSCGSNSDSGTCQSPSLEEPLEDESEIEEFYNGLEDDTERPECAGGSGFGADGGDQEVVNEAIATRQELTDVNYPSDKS
How it was run: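 H1299 cells transiently co-transfected with expression vectors for p53 and V5-tagged Sirt1, plus a 10-fold molar excess of a vector expressing the Flag-tagged test peptide (with or without a nuclear localization signal). After 48 h, cells are exposed to 20 μM etoposide for 1 hr before harvest. Acetylated p53 is detected by immunoblot with an antibody specific for acetyl-K382.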

Sirt1 [2] = target: T1, Sirt1; conditions: binds to deacetylase core of Sirt1; ref Kim et al., 2008; Zhao et al.; cited from earlier work

inhibition of Sirt1 activity in vivo (p53 deacetylation) (Sirt1 [1]): also inhibited Sirt1 activity
Substance: DBC1: Deleted in Breast Cancer 1, endogenous Sirt1 inhibitor
effect on Sirt1 activity (Sirt1 [2]): inhibits its activity
